# Measurements from ChEMBL document CHEMBL3351863, “Optimization of 2-phenyl-pyrimidine-4-carboxamides towards potent, orally bioavailable and selective P2Y(12) antagonists for inhibition of platelet aggregation” (Bioorg Med Chem Lett, 2014).
# Calls of active or inactive are those of the source. The rule behind the calls is not given here.
# How the values were obtained:
# Liver microsome [1] = test: Metabolic stability assay in human liver microsomes assessed as parent drug disappearance at 1 uM after 20 mins by HPLC and mass spectrometry method; format: ADME
# [2] = Solubility in basic pH; format: physicochemical
# [3] = target: Voltage-gated inwardly rectifying potassium channel KCNH2 (Homo sapiens, UniProt Q12809); test: Inhibition of human ERG expressed in HEK cells by patch-clamp assay; format: cell-based; details: hek293
# Platelet [4] = test: Inhibition of ADP-induced platelet aggregation in human platelet rich plasma by in-vitro light transmission aggregometry assay; format: functional; details: Homo sapiens, Platelet, Plasma
# In short: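 Human platelet-rich plasma incubated with compound, aggregation induced by 3 µM ADP and read by light transmission aggregometry; IC₅₀ derived from concentration–response curve.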
# [5] = Cmax in Wistar rat at 10 mg/kg, po; format: ADME, organism-based; set-up: dose 10 mg/kg, route oral; details: Wistar, in vivo
# In short: (§1)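 Rats dosed by iv infusion at 1 mg/kg (n = 2) or orally at 10 mg/kg (n = 3); plasma levels measured, limit of quantification ca. 1 ng/mL.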
# [6] = Volume of distribution at steady state in Wistar rat at 1 mg/kg, iv or 10 mg/kg, po; format: ADME, organism-based; details: in vivo, read-out: Vdss; in short: as §1
# Liver microsome [7] = test: Metabolic stability assay in rat liver microsomes assessed as parent drug disappearance at 1 uM after 20 mins by HPLC and mass spectrometry method; format: ADME
# Cytochrome P450 3A4 [8] = target: T1, Cytochrome P450 3A4 (Homo sapiens, UniProt P08684); test: Inhibition of CYP3A4 in human liver microsomes assessed as reduction in midazolam 1'-hydroxylation; format: ADME
# Platelet [9] = test: Inhibition of ADP-induced platelet aggregation in human platelet rich plasma assessed as remaining activity at 100 nM by in-vitro light transmission aggregometry assay; format: functional
# In short: (§2)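 Light transmission aggregometry in human platelet-rich plasma; compound incubated, aggregation triggered with 3 µM ADP; remaining activity (RA) recorded at a single compound level (1000, 500 or 100 nM).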
# [10] = Half life in Wistar rat at 1 mg/kg, iv or 10 mg/kg, po; format: ADME, organism-based; details: in vivo; in short: as §1
# [11] = AUC in Wistar rat at 10 mg/kg, po; format: ADME, organism-based, Plasma; set-up: dose 10 mg/kg, route oral; details: Wistar, plasma; in short: as §1
# [12] = Clearance in Wistar rat at 1 mg/kg, iv; format: ADME, organism-based; set-up: dose 1 mg/kg, route intravenous; details: in vivo; in short: as §1
# Cytochrome P450 3A4 [13] = target: T1, Cytochrome P450 3A4; test: Inhibition of CYP3A4 in human liver microsomes assessed as reduction in testosterone 6beta-hydroxylation; format: ADME
# P2Y purinoceptor 12 = P2Y purinoceptor 12 (Homo sapiens, UniProt Q9H244); test: Displacement of [3H]-2-methyl-thio-adenosine 5'-diphosphate from human recombinant P2Y12 expressed in CHO cell membranes by scintillation counting method
# In short: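 CHO cells expressing recombinant P2Y₁₂ receptors, incubated with tritium-labeled 2-methyl-thio-adenosine 5'-diphosphate plus test compound; IC₅₀ from displacement curves, each point in triplicate; reference compound run with every compound set, and set re-analyzed if its IC₅₀ fell outside pre-set 95% confidence interval.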
# [14] = Solubility in neutral pH; format: physicochemical
# [15] = Potency shift, ratio of IC50 for inhibition of ADP-induced platelet aggregation in human platelet rich plasma to IC50 for displacement of [3H]-2-methyl-thio-adenosine 5'-diphosphate from human recombinant P2Y12 expressed in CHO cell membranes
# Cytochrome P450 2D6 = Cytochrome P450 2D6 (Homo sapiens, UniProt P10635); test: Inhibition of CYP2D6 in human liver microsomes assessed as reduction in dextromethorphan-O demethylation; format: ADME
# Cytochrome P450 2C9 = Cytochrome P450 2C9 (Homo sapiens, UniProt P11712); test: Inhibition of CYP2C9 in human liver microsomes assessed as reduction in diclofenac 4'-hydroxylation; format: ADME
# [16] = Oral bioavailability in Wistar rat at 10 mg/kg; format: ADME, organism-based; details: Wistar, in vivo; in short: as §1
# Platelet [17] = test: Inhibition of ADP-induced platelet aggregation in human platelet rich plasma assessed as remaining activity at 500 nM by in-vitro light transmission aggregometry assay; format: functional; in short: as §2
# [18] = target: T2, P2X purinoceptor 1 (Homo sapiens) (UniProt P51575); test: Antagonist activity against P2X1 (unknown origin)
# T2 sequence (whole entry): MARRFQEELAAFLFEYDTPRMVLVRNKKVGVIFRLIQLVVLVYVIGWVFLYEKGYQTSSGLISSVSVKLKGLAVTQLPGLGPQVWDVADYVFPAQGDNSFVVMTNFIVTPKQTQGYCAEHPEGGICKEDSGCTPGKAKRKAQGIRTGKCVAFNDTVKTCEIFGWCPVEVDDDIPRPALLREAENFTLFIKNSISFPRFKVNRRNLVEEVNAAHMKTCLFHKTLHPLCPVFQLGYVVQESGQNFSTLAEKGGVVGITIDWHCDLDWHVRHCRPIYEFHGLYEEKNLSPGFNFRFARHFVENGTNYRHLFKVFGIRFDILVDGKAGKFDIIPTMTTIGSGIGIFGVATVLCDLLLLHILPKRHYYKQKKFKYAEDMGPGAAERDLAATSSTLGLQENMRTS
# [19] = target: T3, P2X purinoceptor 4 (Homo sapiens) (UniProt Q99571); test: Antagonist activity against P2X4 (unknown origin)
# T3 sequence (whole entry): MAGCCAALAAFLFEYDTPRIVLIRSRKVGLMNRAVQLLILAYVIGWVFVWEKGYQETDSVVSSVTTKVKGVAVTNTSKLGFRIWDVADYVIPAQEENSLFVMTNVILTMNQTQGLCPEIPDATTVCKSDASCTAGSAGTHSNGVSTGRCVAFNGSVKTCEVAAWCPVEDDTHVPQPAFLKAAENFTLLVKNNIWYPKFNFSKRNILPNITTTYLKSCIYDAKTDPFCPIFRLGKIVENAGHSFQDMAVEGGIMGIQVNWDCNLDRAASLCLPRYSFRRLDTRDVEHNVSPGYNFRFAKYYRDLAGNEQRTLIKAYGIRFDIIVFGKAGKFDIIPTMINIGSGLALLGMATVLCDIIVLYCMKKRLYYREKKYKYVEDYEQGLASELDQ
# [20] = target: P2Y purinoceptor 2 (Homo sapiens) (UniProt P41231); test: Antagonist activity against P2Y2 (unknown origin) assessed as inhibition of agonist binding up to 10 uM
# [21] = target: T4, P2X purinoceptor 3 (Homo sapiens) (UniProt P56373); test: Antagonist activity against P2X3 (unknown origin)
# T4 sequence (whole entry): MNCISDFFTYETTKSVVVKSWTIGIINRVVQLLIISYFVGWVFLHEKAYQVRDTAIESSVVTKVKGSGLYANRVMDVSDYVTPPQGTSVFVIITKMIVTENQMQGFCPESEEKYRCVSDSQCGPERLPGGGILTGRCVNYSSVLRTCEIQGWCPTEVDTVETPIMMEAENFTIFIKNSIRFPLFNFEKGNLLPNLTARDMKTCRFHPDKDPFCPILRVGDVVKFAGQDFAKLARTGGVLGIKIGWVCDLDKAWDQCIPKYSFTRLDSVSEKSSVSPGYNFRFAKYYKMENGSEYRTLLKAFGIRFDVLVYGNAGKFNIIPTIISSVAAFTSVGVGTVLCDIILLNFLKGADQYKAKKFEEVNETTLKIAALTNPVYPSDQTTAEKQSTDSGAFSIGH
# [22] = target: P2Y purinoceptor 4 (Homo sapiens) (UniProt P51582); test: Antagonist activity against P2Y4 (unknown origin) assessed as inhibition of agonist binding up to 10 uM
# [23] = target: T5, P2X purinoceptor 7 (Homo sapiens) (UniProt Q99572); test: Antagonist activity against P2X7 (unknown origin)
# T5 sequence (whole entry): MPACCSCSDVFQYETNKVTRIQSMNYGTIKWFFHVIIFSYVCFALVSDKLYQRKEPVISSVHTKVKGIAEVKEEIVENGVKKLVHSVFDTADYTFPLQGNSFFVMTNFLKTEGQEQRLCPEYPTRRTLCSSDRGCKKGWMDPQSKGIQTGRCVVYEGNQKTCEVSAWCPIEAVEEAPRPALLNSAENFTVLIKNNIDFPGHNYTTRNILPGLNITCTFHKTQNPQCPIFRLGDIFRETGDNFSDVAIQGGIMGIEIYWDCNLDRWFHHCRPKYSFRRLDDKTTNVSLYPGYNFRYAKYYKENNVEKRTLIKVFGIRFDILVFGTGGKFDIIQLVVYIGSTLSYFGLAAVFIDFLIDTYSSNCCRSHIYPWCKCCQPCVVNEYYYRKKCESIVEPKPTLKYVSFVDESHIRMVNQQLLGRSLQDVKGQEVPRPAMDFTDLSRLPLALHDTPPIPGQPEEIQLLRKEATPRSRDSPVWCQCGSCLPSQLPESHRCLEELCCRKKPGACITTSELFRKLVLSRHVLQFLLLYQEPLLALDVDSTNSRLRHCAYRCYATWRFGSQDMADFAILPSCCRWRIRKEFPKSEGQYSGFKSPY
# [24] = target: T6, P2X purinoceptor 2 (Homo sapiens) (UniProt Q9UBL9); test: Antagonist activity against P2X2 (unknown origin)
# T6 sequence (whole entry): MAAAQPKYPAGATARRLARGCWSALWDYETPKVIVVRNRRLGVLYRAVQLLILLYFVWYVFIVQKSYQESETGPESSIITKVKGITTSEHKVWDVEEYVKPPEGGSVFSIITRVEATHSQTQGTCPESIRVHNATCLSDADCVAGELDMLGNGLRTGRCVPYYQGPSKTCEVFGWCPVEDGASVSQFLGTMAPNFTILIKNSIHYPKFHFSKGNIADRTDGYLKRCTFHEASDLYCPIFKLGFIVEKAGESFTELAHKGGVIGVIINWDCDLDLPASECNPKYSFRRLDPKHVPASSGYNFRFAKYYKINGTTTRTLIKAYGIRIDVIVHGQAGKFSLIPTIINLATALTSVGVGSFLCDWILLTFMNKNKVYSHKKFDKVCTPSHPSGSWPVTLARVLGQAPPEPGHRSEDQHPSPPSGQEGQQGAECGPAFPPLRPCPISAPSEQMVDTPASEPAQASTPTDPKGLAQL
# [25] = target: P2Y purinoceptor 1 (Homo sapiens) (UniProt P47900); test: Antagonist activity against P2Y1 (unknown origin) assessed as inhibition of agonist binding up to 10 uM
# [26] = target: P2Y purinoceptor 6 (Homo sapiens) (UniProt Q15077); test: Antagonist activity against P2Y6 (unknown origin) assessed as inhibition of agonist binding up to 10 uM
# [27] = target: T7, P2Y purinoceptor 11 (Homo sapiens) (UniProt Q96G91); test: Antagonist activity against P2Y11 (unknown origin) assessed as inhibition of agonist binding up to 10 uM
# T7 sequence (whole entry): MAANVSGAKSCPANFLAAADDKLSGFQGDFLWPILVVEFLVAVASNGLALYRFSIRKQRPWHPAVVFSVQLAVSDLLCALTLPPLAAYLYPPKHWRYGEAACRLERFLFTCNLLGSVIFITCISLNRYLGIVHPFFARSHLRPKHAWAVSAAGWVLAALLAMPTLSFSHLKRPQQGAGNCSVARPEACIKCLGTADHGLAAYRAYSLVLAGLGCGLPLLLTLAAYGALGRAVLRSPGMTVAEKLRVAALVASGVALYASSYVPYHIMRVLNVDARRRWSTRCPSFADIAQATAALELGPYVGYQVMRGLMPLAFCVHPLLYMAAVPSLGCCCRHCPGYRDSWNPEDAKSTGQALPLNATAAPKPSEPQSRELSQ
# [28] = target: T8, P2Y purinoceptor 13 (Homo sapiens) (UniProt Q9BPV8); test: Antagonist activity against P2Y13 (unknown origin) assessed as inhibition of agonist binding up to 10 uM
# T8 sequence (whole entry): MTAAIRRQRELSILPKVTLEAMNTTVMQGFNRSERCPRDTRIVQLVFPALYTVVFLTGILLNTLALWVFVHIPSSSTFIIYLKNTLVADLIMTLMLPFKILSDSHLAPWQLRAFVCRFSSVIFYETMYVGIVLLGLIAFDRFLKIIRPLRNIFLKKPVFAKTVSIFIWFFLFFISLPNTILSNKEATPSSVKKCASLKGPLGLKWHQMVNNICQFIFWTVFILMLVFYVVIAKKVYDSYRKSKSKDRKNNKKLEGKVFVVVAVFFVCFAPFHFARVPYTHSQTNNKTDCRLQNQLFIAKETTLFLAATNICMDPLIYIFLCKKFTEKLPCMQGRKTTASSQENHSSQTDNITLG
# T1 sequence (P08684 whole entry): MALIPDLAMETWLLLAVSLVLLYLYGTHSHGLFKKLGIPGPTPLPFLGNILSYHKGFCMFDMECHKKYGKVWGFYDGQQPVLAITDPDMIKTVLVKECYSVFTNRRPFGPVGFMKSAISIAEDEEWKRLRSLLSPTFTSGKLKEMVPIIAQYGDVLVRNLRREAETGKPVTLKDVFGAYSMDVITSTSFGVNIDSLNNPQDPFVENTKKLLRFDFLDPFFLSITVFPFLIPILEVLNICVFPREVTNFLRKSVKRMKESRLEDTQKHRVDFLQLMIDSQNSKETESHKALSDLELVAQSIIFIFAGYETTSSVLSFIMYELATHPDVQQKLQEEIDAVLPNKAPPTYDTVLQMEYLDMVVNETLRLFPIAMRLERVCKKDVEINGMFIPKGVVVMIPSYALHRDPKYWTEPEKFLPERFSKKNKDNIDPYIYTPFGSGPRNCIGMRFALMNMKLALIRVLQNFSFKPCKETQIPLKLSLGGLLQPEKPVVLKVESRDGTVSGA
# Sequence of P2Y purinoceptor 1 (Homo sapiens) (P47900 whole entry): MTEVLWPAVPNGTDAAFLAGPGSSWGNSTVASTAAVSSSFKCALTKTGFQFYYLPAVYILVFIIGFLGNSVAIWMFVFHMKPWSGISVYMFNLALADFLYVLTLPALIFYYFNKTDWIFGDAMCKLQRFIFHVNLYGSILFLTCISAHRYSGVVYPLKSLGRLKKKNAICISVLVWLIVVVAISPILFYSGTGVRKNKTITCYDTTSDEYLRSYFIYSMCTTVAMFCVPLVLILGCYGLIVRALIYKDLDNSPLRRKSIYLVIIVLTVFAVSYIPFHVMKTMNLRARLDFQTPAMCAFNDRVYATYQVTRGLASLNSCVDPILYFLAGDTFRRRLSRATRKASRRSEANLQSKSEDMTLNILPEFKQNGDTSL
# Sequence of P2Y purinoceptor 2 (Homo sapiens) (P41231 whole entry): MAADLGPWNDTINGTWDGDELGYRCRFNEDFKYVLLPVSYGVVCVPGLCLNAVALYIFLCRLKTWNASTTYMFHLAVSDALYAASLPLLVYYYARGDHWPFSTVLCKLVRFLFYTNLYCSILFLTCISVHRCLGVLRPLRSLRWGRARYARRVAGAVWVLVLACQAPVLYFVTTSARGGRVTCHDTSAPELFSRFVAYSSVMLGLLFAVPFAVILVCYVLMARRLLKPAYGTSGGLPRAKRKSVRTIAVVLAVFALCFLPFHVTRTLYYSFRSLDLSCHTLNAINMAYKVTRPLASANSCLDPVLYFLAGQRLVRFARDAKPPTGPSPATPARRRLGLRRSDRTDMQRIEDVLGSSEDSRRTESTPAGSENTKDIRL
# Sequence of P2Y purinoceptor 4 (Homo sapiens) (P51582 whole entry): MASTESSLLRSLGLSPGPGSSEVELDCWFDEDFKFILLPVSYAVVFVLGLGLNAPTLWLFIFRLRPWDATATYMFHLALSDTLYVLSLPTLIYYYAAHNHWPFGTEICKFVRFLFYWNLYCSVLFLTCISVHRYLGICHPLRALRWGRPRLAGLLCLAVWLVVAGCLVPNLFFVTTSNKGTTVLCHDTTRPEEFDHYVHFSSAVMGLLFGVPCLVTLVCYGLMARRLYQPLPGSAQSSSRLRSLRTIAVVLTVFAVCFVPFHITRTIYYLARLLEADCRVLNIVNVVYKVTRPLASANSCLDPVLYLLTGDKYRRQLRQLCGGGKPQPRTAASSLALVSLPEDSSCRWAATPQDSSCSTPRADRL
# Sequence of P2Y purinoceptor 12 (Q9H244 whole entry): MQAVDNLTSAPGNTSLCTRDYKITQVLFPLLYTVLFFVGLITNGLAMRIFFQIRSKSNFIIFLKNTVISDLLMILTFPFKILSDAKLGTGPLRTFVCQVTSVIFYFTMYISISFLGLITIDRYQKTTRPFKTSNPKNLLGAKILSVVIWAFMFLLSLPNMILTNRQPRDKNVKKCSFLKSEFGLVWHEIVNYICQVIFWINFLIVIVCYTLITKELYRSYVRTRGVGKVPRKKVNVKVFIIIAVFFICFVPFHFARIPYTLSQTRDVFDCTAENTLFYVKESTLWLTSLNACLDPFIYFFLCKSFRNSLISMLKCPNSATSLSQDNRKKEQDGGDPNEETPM
# Sequence of Cytochrome P450 2C9 (P11712 whole entry): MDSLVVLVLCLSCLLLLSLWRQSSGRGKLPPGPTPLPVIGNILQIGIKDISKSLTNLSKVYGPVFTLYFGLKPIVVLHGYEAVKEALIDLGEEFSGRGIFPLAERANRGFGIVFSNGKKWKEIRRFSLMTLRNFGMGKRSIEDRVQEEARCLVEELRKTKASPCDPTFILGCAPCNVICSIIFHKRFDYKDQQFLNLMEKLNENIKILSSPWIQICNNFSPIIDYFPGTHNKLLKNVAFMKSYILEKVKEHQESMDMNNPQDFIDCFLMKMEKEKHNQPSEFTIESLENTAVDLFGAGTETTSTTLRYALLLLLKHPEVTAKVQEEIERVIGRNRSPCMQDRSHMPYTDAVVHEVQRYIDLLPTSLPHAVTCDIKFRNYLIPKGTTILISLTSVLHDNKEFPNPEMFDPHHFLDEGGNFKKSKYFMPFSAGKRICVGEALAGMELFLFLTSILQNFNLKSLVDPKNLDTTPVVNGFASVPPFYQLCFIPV
# Sequence of Voltage-gated inwardly rectifying potassium channel KCNH2 (Q12809 whole entry): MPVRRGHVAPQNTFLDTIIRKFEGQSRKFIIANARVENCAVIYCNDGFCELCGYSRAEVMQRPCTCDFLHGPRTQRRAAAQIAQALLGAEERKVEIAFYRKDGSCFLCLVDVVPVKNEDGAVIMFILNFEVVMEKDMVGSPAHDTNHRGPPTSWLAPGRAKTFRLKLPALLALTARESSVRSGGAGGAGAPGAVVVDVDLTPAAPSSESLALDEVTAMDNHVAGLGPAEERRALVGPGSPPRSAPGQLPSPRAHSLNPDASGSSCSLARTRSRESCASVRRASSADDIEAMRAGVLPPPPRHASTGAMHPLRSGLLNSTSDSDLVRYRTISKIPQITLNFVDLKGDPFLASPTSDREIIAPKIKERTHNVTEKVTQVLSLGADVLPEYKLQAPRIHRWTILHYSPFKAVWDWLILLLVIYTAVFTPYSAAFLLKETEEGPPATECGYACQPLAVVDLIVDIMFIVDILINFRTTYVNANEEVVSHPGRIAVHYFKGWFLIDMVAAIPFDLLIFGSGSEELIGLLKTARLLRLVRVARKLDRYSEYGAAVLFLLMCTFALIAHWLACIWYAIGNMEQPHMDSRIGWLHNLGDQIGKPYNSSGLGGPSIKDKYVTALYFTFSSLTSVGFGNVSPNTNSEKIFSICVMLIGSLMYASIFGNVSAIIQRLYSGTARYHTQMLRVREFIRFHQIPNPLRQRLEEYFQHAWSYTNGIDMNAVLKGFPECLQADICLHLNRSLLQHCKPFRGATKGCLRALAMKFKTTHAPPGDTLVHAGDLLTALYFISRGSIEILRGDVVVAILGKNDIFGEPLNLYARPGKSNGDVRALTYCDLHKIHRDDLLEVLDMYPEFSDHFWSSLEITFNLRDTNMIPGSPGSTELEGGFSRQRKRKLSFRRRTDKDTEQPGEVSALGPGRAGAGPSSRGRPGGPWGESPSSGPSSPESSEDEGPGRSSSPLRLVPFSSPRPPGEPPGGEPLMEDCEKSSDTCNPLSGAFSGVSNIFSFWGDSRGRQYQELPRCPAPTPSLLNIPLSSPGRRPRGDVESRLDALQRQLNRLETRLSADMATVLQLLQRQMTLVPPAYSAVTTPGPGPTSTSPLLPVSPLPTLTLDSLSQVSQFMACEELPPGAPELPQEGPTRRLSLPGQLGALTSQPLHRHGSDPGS
# Sequence of P2Y purinoceptor 6 (Homo sapiens) (Q15077 whole entry): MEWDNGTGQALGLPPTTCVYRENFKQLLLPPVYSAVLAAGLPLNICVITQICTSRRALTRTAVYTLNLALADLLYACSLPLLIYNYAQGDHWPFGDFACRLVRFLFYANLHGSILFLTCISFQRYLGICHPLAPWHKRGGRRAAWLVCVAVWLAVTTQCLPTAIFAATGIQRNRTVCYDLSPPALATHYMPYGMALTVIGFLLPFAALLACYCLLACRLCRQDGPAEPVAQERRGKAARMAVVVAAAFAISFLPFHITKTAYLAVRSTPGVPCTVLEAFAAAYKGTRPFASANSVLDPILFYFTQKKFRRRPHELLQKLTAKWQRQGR
# Sequence of Cytochrome P450 2D6 (P10635 whole entry): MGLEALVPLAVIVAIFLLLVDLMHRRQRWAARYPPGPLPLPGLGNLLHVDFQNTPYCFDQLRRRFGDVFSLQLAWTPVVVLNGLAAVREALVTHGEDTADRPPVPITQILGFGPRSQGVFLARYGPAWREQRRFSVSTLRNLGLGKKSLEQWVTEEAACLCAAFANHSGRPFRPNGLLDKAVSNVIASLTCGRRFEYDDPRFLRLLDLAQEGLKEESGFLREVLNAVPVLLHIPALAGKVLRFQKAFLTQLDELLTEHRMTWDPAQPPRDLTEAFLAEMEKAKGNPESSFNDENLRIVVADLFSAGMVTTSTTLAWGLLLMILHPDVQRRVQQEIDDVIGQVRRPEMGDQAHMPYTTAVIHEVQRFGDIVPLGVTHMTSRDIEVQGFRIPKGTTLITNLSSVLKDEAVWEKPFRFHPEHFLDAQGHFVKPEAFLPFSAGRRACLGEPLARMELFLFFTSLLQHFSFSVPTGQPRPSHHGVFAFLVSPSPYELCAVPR
smiles,measurement,setting,value
CCOC(=O)N1CCN(C(=O)[C@H](CCC(=O)O)NC(=O)c2cc(N3CC[C@H](OC)C3)nc(-c3ccccc3)n2)CC1,Stability,Liver microsome [1],Stable
same,solubility,[2],soluble
same,inhibition (INH),[3],Not Active
same,IC50,Platelet [4],32 nM
same,Cmax,[5],683 nM
same,Vd,[6],1.8 L/kg
same,Stability,Liver microsome [7],Stable
same,inhibition (INH),Cytochrome P450 3A4 [8],Not Active
same,Activity,Platelet [9],<70%
same,half-life,[10],37.8 min
same,AUC,[11],0.638 µM·h
same,clearance,[12],36 mL/min/kg
same,inhibition (INH),Cytochrome P450 3A4 [13],Not Active
same,IC50,P2Y purinoceptor 12,16 nM
same,solubility,[14],soluble
same,Ratio IC50,[15],2
same,inhibition (INH),Cytochrome P450 2D6,Not Active
same,inhibition (INH),Cytochrome P450 2C9,Not Active
same,bioavailability,[16],8%
same,Activity,Platelet [17],<30%
CCCCOC(=O)N1CCN(C(=O)[C@H](CCC(=O)O)NC(=O)c2cc([C@H]3C[C@@H]3COC)nc(-c3ccccc3)n2)CC1,inhibition,[18],inactive
same,inhibition,[19],inactive
same,inhibition,[20],inactive
same,inhibition,[21],inactive
same,inhibition,[22],inactive
same,inhibition,[23],inactive
same,inhibition,[24],inactive
same,inhibition,[25],inactive
same,inhibition,[26],inactive
same,inhibition,[27],inactive
same,inhibition,[28],inactive
